Compound activity from PubChem BioAssay.
OX1R antag-1: human HCRTR1 antagonism; O43613; CHO/OX1R cells, Fluo-8 calcium fluorescence, orexin A; inhibition, % at 5 µM; 0.43% of 330,000 active; AID 434989;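 active means inhibition above its plate's threshold, mean inhibition of all tested compounds on the plate plus 3 SD, cut at about 37% in these data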
Target sequence (O43613 whole entry, looked up): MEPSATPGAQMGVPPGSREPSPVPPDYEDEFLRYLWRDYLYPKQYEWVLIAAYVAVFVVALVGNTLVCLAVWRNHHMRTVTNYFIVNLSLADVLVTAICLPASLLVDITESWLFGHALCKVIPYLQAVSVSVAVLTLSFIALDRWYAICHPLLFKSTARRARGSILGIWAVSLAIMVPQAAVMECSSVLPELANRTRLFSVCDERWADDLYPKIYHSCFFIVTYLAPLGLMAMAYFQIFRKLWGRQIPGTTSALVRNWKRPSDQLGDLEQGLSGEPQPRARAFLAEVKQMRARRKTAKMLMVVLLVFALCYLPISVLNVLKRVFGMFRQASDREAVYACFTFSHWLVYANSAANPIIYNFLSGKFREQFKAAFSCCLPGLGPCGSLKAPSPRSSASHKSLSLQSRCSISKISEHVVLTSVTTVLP
EP2 modulator: modulators of human EP2 prostaglandin E2 receptor; EP2-expressing cells, cAMP HTRF FRET, PGE2 co-stimulation; AID 940; induction, % at 25 µM; 0.83% of 260,000 active; P43116;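 active means compounds whose cAMP rise, as percent of the full-agonist control response, exceeds 60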;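 further: rat C6 glioma line stably carrying human EP2 under a CMV promoter; the protocol text gives 20 µM as final concentration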
OX1R antag-2: antagonists of human orexin 1 receptor (OX1R) | OX1R-expressing cells, FRET antagonist read-out | inhibition, % at 6.6 µM | 1.8% of 330,000 active; in the data active means inhibition mostly above about 38%, no sharp cut-off; inactive means mostly below about 40%
PGE2 EP2 inh: EP2 receptor (human) inhibition; 0.52% of 260,000 active; C6 glioma cells expressing human EP2, cAMP TR-FRET; cells stimulated with saturating PGE2; AID 1422; inhibition, % at 25 µM; P43116;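 active means percent inhibition above 40 after rounding to a whole number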;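 further: rat C6 glioma host cells with rolipram phosphodiesterase inhibitor present; the protocol text gives 20 µM as final concentration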
GPR7 antag: blocks human GPR7 receptor signaling | P48145 | GPR7-expressing cells, fluorescence antagonist assay | inhibition, % at 4.4 µM | 1.1% of 290,000 active | AID 1861; in the data active means inhibition above about 16%, passing the limit was not always enough;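 further: cells stimulated with the agonist NPW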
CHO parental Ca: signal in parental CHO cells, OX1R antagonist counter-screen; parental CHO-K1, ATP-induced calcium, Fluo-8 fluorescence; inhibition, % at 5.6 µM; 0.63% of 330,000 active; AID 463079;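 active means inhibition above that plate's mean sample inhibition plus 3 SD, cut at about 26% in these data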
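Material: Parental CHO cells | Reagent: ATP | Compound dosing: Single nominal dose of 5.6 µM per compound | Detection: Intracellular calcium via Fluo-8 no-wash fluorescent dye | Read-out: % inhibition of ATP-induced calcium mobilization | Benchmarks: Low control ATP plus DMSO, high control DMSO only | Replicates: Singlicate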
Numbers stand for hits. Hits are enriched below; roughly 3.7% of the tested compounds scored in any of these assays.

Results for COc1ccc(-c2c(=O)n(OCc3ccccn3)c3ccccc3[n+]2[O-])cc1OC ?
OX1R antag-1: inactive; EP2 modulator: inactive; OX1R antag-2: 55; PGE2 EP2 inh: inactive; GPR7 antag: inactive; CHO parental Ca: inactive

Results for COc1ccc(-c2csc(NC(=O)c3c(OC)cccc3OC)n2)cc1 ?
OX1R antag-1: inactive; EP2 modulator: inactive; OX1R antag-2: 68; PGE2 EP2 inh: inactive; GPR7 antag: inactive; CHO parental Ca: inactive

Results for CS(=O)(=O)c1cccc(C(=O)NCc2ccc(F)cc2)c1 ?
OX1R antag-1: inactive; EP2 modulator: inactive; OX1R antag-2: inactive; PGE2 EP2 inh: inactive; GPR7 antag: inactive; CHO parental Ca: inactive

Results for CC1(C)N([O-])c2cc([N+](=O)[O-])ccc2[N+]1=O ?
OX1R antag-1: inactive; EP2 modulator: inactive; OX1R antag-2: 53.0; PGE2 EP2 inh: 86.8; GPR7 antag: inactive; CHO parental Ca: inactive

What do the screens show for `C/C(=N\NC(=O)C(N)=O)c1ccc(Br)cc1`?
OX1R antag-1: inactive; EP2 modulator: inactive; OX1R antag-2: inactive; PGE2 EP2 inh: inactive; GPR7 antag: inactive; CHO parental Ca: inactive

What do the screens show for `CCn1c(SCC(=O)N2CCCC(C)C2)nnc1-c1ccco1` (stereo unspecified)?
OX1R antag-1: inactive; EP2 modulator: 71; OX1R antag-2: inactive; PGE2 EP2 inh: inactive; GPR7 antag: inactive; CHO parental Ca: inactive

Results for COCC1CCN(C(=O)c2cc(COc3ccc4ncccc4c3)on2)CC1 ?
OX1R antag-1: inactive; EP2 modulator: inactive; OX1R antag-2: inactive; PGE2 EP2 inh: inactive; GPR7 antag: inactive; CHO parental Ca: 42.4

Results for O=[N+]([O-])c1ccc(C(=S)N2CCC(Cc3ccccc3)CC2)cc1 ?
OX1R antag-1: inactive; EP2 modulator: inactive; OX1R antag-2: inactive; PGE2 EP2 inh: inactive; GPR7 antag: inactive; CHO parental Ca: inactive

Results for COC(=O)c1sccc1NC(=O)CSc1cccc(Cl)c1Cl ?
OX1R antag-1: inactive; EP2 modulator: 61.0; OX1R antag-2: inactive; GPR7 antag: inactive; CHO parental Ca: inactive

What do the screens show for `Cc1cccc(NC(=O)NC2(C(=O)NCc3ccco3)CCCCC2)c1`?
OX1R antag-1: inactive; OX1R antag-2: inactive; GPR7 antag: inactive; CHO parental Ca: inactive

How did CCc1ccc2nc(SCC(=O)N3c4ccccc4CC3C)c(C#N)cc2c1 (stereo unspecified) do in these assays?
EP2 modulator: 64.3; PGE2 EP2 inh: inactive

Results for CCOc1ccc(C(CCc2ccccc2)NC(=O)c2ccccc2OC)cc1OCC (stereo unspecified) ?
OX1R antag-1: 47.4; EP2 modulator: inactive; OX1R antag-2: inactive; PGE2 EP2 inh: inactive; GPR7 antag: inactive; CHO parental Ca: inactive

Results for CCSc1nnc2ccc(-c3ccc(OC)c(OC)c3)nn12 ?
OX1R antag-1: inactive; OX1R antag-2: 39; GPR7 antag: inactive; CHO parental Ca: inactive

How did CCCn1c(=O)c2ccccc2n2c(SCC(=O)NCc3cccs3)nnc12 do in these assays?
OX1R antag-1: inactive; EP2 modulator: inactive; OX1R antag-2: inactive; PGE2 EP2 inh: inactive; GPR7 antag: 17.7; CHO parental Ca: inactive

Results for COc1cccc(COC(=O)Nc2ccccc2F)c1 ?
OX1R antag-1: inactive; OX1R antag-2: inactive; GPR7 antag: inactive; CHO parental Ca: inactive

What do the screens show for `Cc1ccc(/C=C/C(=O)c2ccc(Br)cc2)o1`?
EP2 modulator: inactive; PGE2 EP2 inh: 95

Results for C=CCn1c(=O)c(C(=O)NCc2ccc(Cl)cc2)c(O)c2ccccc21 ?
GPR7 antag: inactive

How did O=C(NC1CCCC1)c1cc(COc2ccc3ncccc3c2)on1 do in these assays?
OX1R antag-1: inactive; EP2 modulator: inactive; OX1R antag-2: inactive; PGE2 EP2 inh: inactive; GPR7 antag: inactive; CHO parental Ca: 52.0

What do the screens show for `COc1cc(OC)c(NC(=O)CCNS(=O)(=O)c2cc(Br)cnc2N)cc1Cl`?
OX1R antag-1: inactive; EP2 modulator: inactive; OX1R antag-2: inactive; PGE2 EP2 inh: inactive; GPR7 antag: inactive; CHO parental Ca: inactive

Results for Cc1cnc(C(=O)OCC(=O)Nc2ccc(Oc3ccccc3)cc2)cn1 ?
OX1R antag-1: inactive; EP2 modulator: inactive; OX1R antag-2: inactive; PGE2 EP2 inh: inactive; GPR7 antag: inactive; CHO parental Ca: inactive

What do the screens show for `COc1ccc(NC(=O)c2cc(-c3cc(C)c(C)cc3O)n[nH]2)c(OC)c1`?
OX1R antag-1: inactive; OX1R antag-2: inactive; GPR7 antag: inactive; CHO parental Ca: inactive

How did Cc1oc2c(c1C(=O)c1ccccc1)C(=O)C(=O)c1ccccc1-2 do in these assays?
OX1R antag-1: inactive; EP2 modulator: inactive; OX1R antag-2: active; PGE2 EP2 inh: 57; GPR7 antag: inactive; CHO parental Ca: inactive

How did CC(=O)c1ccc(N=Nc2ccc(C)cc2)cc1 do in these assays?
EP2 modulator: inactive; PGE2 EP2 inh: inactive; GPR7 antag: inactive

How did CCOC(=O)C1C(=O)C=C(c2ccc(C)cc2)CC1c1ccccc1 (stereo unspecified) do in these assays?
OX1R antag-1: inactive; EP2 modulator: inactive; OX1R antag-2: inactive; PGE2 EP2 inh: inactive; GPR7 antag: inactive; CHO parental Ca: inactive

Results for CCCCCn1c2c(c(=N)c3ccccc31)CCC2 ?
OX1R antag-1: inactive; EP2 modulator: inactive; OX1R antag-2: inactive; PGE2 EP2 inh: inactive; GPR7 antag: inactive; CHO parental Ca: inactive

Results for CN(C)c1ccc(-c2ccc3oc(-c4ccsc4)cc(=O)c3c2)cn1 ?
OX1R antag-1: inactive; OX1R antag-2: 57.4; CHO parental Ca: inactive

Results for Cc1ccc(SCCNC(=O)c2ccc(C)c(S(=O)(=O)Nc3ccccc3C)c2)cc1 ?
OX1R antag-1: inactive; EP2 modulator: inactive; OX1R antag-2: 48; PGE2 EP2 inh: inactive; GPR7 antag: inactive; CHO parental Ca: inactive

Results for Cc1ccc(C)c(S(=O)(=O)N2CCN(c3nc(-c4cccnc4)nc4ccccc34)CC2)c1 ?
OX1R antag-1: inactive; OX1R antag-2: 46.8; CHO parental Ca: inactive

What do the screens show for `COc1ccc(OCCOc2ccc(S(=O)(=O)N3CCCC3)cc2[N+](=O)[O-])cc1`?
OX1R antag-1: inactive; OX1R antag-2: inactive; CHO parental Ca: inactive

What do the screens show for `CC(C)(C)NC(=O)C1c2ccccc2Oc2ccccc21`?
OX1R antag-1: inactive; OX1R antag-2: inactive; GPR7 antag: inactive; CHO parental Ca: inactive

How did Cc1cccc(C)c1NC(=O)N1CC=CCC1 do in these assays?
GPR7 antag: inactive

What do the screens show for `CC(C)OC(=O)c1c(NC(=O)CCC(=O)O)sc2c1CCCCC2`?
OX1R antag-1: inactive; EP2 modulator: inactive; OX1R antag-2: inactive; PGE2 EP2 inh: inactive; GPR7 antag: inactive; CHO parental Ca: inactive
